Measured values published in ChEMBL document CHEMBL4402567, “Structure-Activity Relationship Studies on Diversified Salicylamide Derivatives as Potent Inhibitors of Human Adenovirus Infection” (J Med Chem, 2020).
pIC50: −log10 of the molar value.

Columns and labels:
Human adenovirus 5 [1] = assay: Antiviral activity against Human adenovirus 5 infected in 293beta5 cells assessed as inhibition of plaque formation at 10 uM incubated for 7 days by GFP reporter gene assay relative to control; type: functional; settings: Human mastadenovirus C, 293beta5, 168 h
In short: (§1)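 HAdV5-GFP plaque assay in 293β5 cells at low MOI. Inhibition is expressed as percent of the infected control, with single-dose screening at 10 μM. Compounds giving >90% inhibition went on to IC50 determination. Values are means ± SD of triplicate samples from three independent experiments.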

Human adenovirus 5 [2] = assay: Antiviral activity against Human adenovirus 5 infected in 293beta5 cells assessed as inhibition of plaque formation incubated for 7 days by GFP reporter gene assay; type: functional, organism-based; settings: Human mastadenovirus C, 293beta5, 168 h; in short: as §1
[3] = Cytotoxicity against human A549 cells assessed as reduction in cell viability after 48 hrs by alamar blue assay; type: cell-based
[4] = Selectivity index, ratio of CC50 for cytotoxicity against human A549 cells to IC50 for antiviral activity against Human adenovirus 5 infected in 293beta5 cells assessed as inhibition of plaque formation after 7 days; type: toxicity, cell-based; settings: read-out: Ratio CC50/IC50
Human adenovirus 5 [5] = assay: Antiviral activity against Human adenovirus 5 infected in human A549 cells assessed as fold reduction in virus yield at 5 uM after 48 hrs endpoint dilution method relative to control; type: functional
Human adenovirus 5 [6] = assay: Antiviral activity against Human adenovirus 5 infected in 293beta5 cells assessed as inhibition of viral infection at 5 uM preincubated for 60 mins followed by viral infection by GFP reporter gene assay relative to control; type: functional; settings: Human mastadenovirus C
Human adenovirus 5 [7] = assay: Antiviral activity against Human adenovirus 5 infected in 293beta5 cells assessed as inhibition of viral infection at 5 uM measured after 2 hrs post infection by gene assay relative to control; type: functional; settings: Human mastadenovirus C, 293beta5, 2 h
Human adenovirus 5 [8] = assay: Antiviral activity against Human adenovirus 5 infected in human A549 cells asssessed as inhibition of viral entry by measuring nuclear-associated viral genome level at 5 uM after 45 mins by RT-PCR analysis (reference value: 100.24 +/- 2.77%); type: functional; parameters: scale not given: the % may be the effect or the level left
In short: (§2)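 Nuclear HAdV genome levels in treated cells were quantified at 45 min post-infection and compared with DMSO-treated cells. […] Bars are means ± SD of triplicate samples.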

Human adenovirus 5 [9] = assay: Antiviral activity against Human adenovirus 5 infected in human A549 cells assessed as inhibition of viral entry at 50 uM after 48 hrs by GFP reporter gene based assay relative to control; type: functional; settings: Human mastadenovirus C, A549, 48 h
In short: (§3)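 Entry assay in A549 epithelial cells infected with HAdV5-GFP at high MOI, with compound present throughout and 48 h incubation. GFP expression is the read-out.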

Human adenovirus 5 [10] = assay: Antiviral activity against Human adenovirus 5 infected in human A549 cells assessed as inhibition of viral DNA replication by measuring number of viral DNA copies at 5 uM after 24 hrs by RT-qPCR analysis (reference value: 100 +/- 1.55%); type: functional; parameters: scale not given: the % may be the effect or the level left
Human adenovirus 5 [11] = assay: Antiviral activity against Human adenovirus 5 infected in human A549 cells assessed as inhibition of viral entry after 48 hrs by GFP reporter gene based assay; type: functional, organism-based; settings: Human mastadenovirus C, A549, 48 h; in short: as §3
Human adenovirus 5 [12] = assay: Antiviral activity against Human adenovirus 5 infected in human A549 cells assessed as inhibition of viral DNA replication at 5 uM after 24 hrs by RT-qPCR analysis relative to control; type: functional; settings: Human mastadenovirus C, A549, 24 h
Human adenovirus 5 [13] = assay: Antiviral activity against Human adenovirus 5 infected in human A549 cells assessed as inhibition of viral DNA replication by measuring number of viral DNA copies at 50 uM after 24 hrs by RT-qPCR analysis (reference value: 100 +/- 1.55%); type: functional; parameters: scale not given: the % may be the effect or the level left
Human adenovirus 5 [14] = assay: Antiviral activity against Human adenovirus 5 infected in 293beta5 cells assessed as inhibition of viral infection at 10 uM preincubated for 60 mins followed by viral infection by GFP reporter gene assay relative to control; type: functional; settings: Human mastadenovirus C
Human adenovirus 5 [15] = assay: Antiviral activity against Human adenovirus 5 infected in human A549 cells asssessed as inhibition of viral entry by measuring nuclear-associated viral genome level at 50 uM after 45 mins by RT-PCR analysis (reference value: 100.24 +/- 2.77%); type: functional; parameters: scale not given: the % may be the effect or the level left; in short: as §2
Human adenovirus 5 [16] = assay: Antiviral activity against Human adenovirus 5 infected in human A549 cells assessed as fold reduction in virus yield at 50 uM after 48 hrs endpoint dilution method relative to control; type: functional
Human adenovirus 5 [17] = assay: Antiviral activity against Human adenovirus 5 infected in 293beta5 cells assessed as inhibition of viral infection at 10 uM measured after 2 hrs post infection by GFP reporter gene assay relative to control; type: functional; settings: Human mastadenovirus C, 293beta5, 2 h
Human adenovirus 5 [18] = assay: Antiviral activity against Human adenovirus 5 infected in human A549 cells assessed as fold reduction in virus yield at 2 uM after 48 hrs endpoint dilution method relative to control; type: functional
Human adenovirus 5 [19] = assay: Antiviral activity against Human adenovirus 5 infected in 293beta5 cells assessed as inhibition of viral infection at 5 uM measured after 20 to 40 mins post infection by GFP reporter gene assay relative to control; type: functional; parameters: scale not given: the % may be the effect or the level left
Human adenovirus 5 [20] = assay: Antiviral activity against Human adenovirus 5 infected in human A549 cells asssessed as inhibition of viral entry by measuring nuclear-associated viral genome level at 2 uM after 45 mins by RT-PCR analysis (reference value: 100.24 +/- 2.77%); type: functional; parameters: scale not given: the % may be the effect or the level left; in short: as §2
Human adenovirus 5 [21] = assay: Antiviral activity against Human adenovirus 5 infected in human A549 cells assessed as inhibition of viral DNA replication by measuring number of viral DNA copies at 2 uM after 24 hrs by RT-qPCR analysis (reference value: 100 +/- 1.55%); type: functional; parameters: scale not given: the % may be the effect or the level left
Human adenovirus 5 [22] = assay: Antiviral activity against Human adenovirus 5 infected in 293beta5 cells assessed as inhibition of viral replication at 10 uM measured immediately post infection by GFP reporter gene assay relative to control; type: functional; settings: Human mastadenovirus C

Structure (SMILES)	inhibition at 10 µM (Human adenovirus 5 [1]) [%]	pIC50 (Human adenovirus 5 [2])	CC50 at 48 h [3] [nM]	selectivity ratio at 168 h [4]	pIC50 (Human adenovirus 5 [11])	other results
C[C@H](NC(=O)c1cc(Cl)ccc1O)c1ccccc1	100	5.60	199000	78.5		
O=C(Nc1cc(F)cc(C(F)(F)F)c1)c1ccc(Cl)cc1O		6.96	20600	187	6.59	fold change (FC) (Human adenovirus 5 [5]): 385; inhibition at 5 µM (Human adenovirus 5 [6]): > 50%; inhibition at 5 µM (Human adenovirus 5 [7]): > 50%; Activity (Human adenovirus 5 [8]): 54.74%; inhibition at 50 µM (Human adenovirus 5 [9]): 100%; Activity (Human adenovirus 5 [10]): 68.17%
O=C(CNC(=O)c1cc(Cl)ccc1O)Nc1ccc([N+](=O)[O-])cc1Cl	100	5.61	129000	53.2		
CC(C)(NC(=O)c1cc(Cl)ccc1O)c1ccc(F)cc1	100	5.46	> 200000	> 57.8		
O=C(Nc1cc([N+](=O)[O-])ccc1F)c1cc(Cl)ccc1O	100	6.51	8100	26.2		
O=C(NCc1ccc([N+](=O)[O-])cc1Cl)c1cc(Cl)ccc1O	100	5.85	51400	36.7		
O=C(Nc1ccc([N+](=O)[O-])cc1)c1cc(Cl)ccc1O		6.96				fold change (FC) (Human adenovirus 5 [5]): 137; inhibition at 5 µM (Human adenovirus 5 [6]): > 50%; inhibition at 5 µM (Human adenovirus 5 [7]): > 50%; Activity (Human adenovirus 5 [8]): 15.48%; inhibition at 50 µM (Human adenovirus 5 [9]): 100%; inhibition at 5 µM (Human adenovirus 5 [12]): > 90%; Activity (Human adenovirus 5 [10]): 0.51%
O=C(Nc1cc(C(F)(F)F)cc(C(F)(F)F)c1)c1cc(Cl)ccc1O [IMD-0354]	100	7.22	4100	68.3		
O=C(Nc1ccc([N+](=O)[O-])c(Cl)c1)c1cc(Cl)ccc1O	100	6.00				
CC(C)[C@H](NC(=O)c1cc(Cl)ccc1NS(C)(=O)=O)C(=O)Nc1ccc([N+](=O)[O-])cc1Cl	99.1	6.17	174000	256	5.86	Activity (Human adenovirus 5 [13]): 4.56%; inhibition at 10 µM (Human adenovirus 5 [14]): > 50%; inhibition at 50 µM (Human adenovirus 5 [9]): 99.1%; Activity (Human adenovirus 5 [15]): 16.68%; fold change (FC) (Human adenovirus 5 [16]): 1; inhibition at 10 µM (Human adenovirus 5 [17]): > 50%
O=C(N[C@@H](Cc1ccccc1)C(=O)Nc1ccc([N+](=O)[O-])cc1Cl)c1cc(Cl)ccc1O	100	5.15	15200			
C[C@@H](NC(=O)c1cc(Cl)ccc1O)c1ccc(F)cc1	100	5.52	> 200000	> 66.2		
CC[C@@H](C)[C@H](NC(=O)c1cc(Cl)ccc1O)C(=O)Nc1ccc([N+](=O)[O-])cc1Cl		6.80	20200	128	5.60	fold change (FC) (Human adenovirus 5 [5]): 10; inhibition at 5 µM (Human adenovirus 5 [6]): > 50%; inhibition at 5 µM (Human adenovirus 5 [7]): > 50%; Activity (Human adenovirus 5 [8]): 0.54%; inhibition at 5 µM (Human adenovirus 5 [12]): > 90%; Activity (Human adenovirus 5 [10]): 2.33%
O=C(Nc1ccc([N+](=O)[O-])cc1Cl)c1cc(Cl)ccc1O [NICLOSAMIDE]	100	6.22			5.91	fold change (FC) (Human adenovirus 5 [5]): 82; Activity (Human adenovirus 5 [8]): 49.51%; inhibition at 50 µM (Human adenovirus 5 [9]): 100%; Activity (Human adenovirus 5 [10]): 0.05%
O=C(Nc1ccc([N+](=O)[O-])cc1F)c1cc(Cl)ccc1O		7.30	10900	218	5.80	fold change (FC) (Human adenovirus 5 [18]): 1.8; Activity (Human adenovirus 5 [19]): 34%; Activity (Human adenovirus 5 [20]): 57.6%; Activity (Human adenovirus 5 [21]): 75.85%
O=C(Cc1cc(Cl)ccc1O)Nc1ccc([N+](=O)[O-])cc1Cl	0					
O=C(Nc1ccc(F)c(F)c1)c1cc(Cl)ccc1O	100	6.57	8000	29.6		
C[C@@H](NC(=O)c1cc(Cl)ccc1O)c1ccc(Cl)cc1	100		31100			
C[C@@H](NC(=O)c1cc(Cl)ccc1O)c1ccccc1	100		84600			
CC(C)[C@H](NC(=O)c1cc(Cl)ccc1O)C(=O)Nc1ccc([N+](=O)[O-])cc1Cl	100	6.35	200000	444	4.95	Activity (Human adenovirus 5 [13]): 60.09%; inhibition at 10 µM (Human adenovirus 5 [22]): < 50%; Activity (Human adenovirus 5 [15]): 91.82%; fold change (FC) (Human adenovirus 5 [16]): 213
O=C(Nc1cc(F)cc(C(F)(F)F)c1)c1cc(Cl)ccc1O	100	6.74	120000	667	5.65	Activity (Human adenovirus 5 [13]): 82.41%; inhibition at 50 µM (Human adenovirus 5 [9]): 100%; inhibition at 10 µM (Human adenovirus 5 [22]): < 50%; Activity (Human adenovirus 5 [15]): 66.96%; fold change (FC) (Human adenovirus 5 [16]): 989
CN(Cc1ccc(F)cc1)C(=O)c1cc(Cl)ccc1O	0					
